≈ marks a conversion by molar mass, not a printed value.
What was measured:
[1] = test system: Human immunodeficiency virus 1; test: Antiviral activity against HIV1 3B infected in human MT4 cells assessed as protection against virus-induced cytopathic effect after 5 days MTT assay; assay type: functional, cell-based; details: Human immunodeficiency virus 1, 3B, MT4, 120 h
Summary of the method: (§1)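 HIV-1 strain IIIB and HIV-2 strain ROD in MT-4 cells, MTT-based. Test compounds in serial five-fold dilutions, in triplicate wells run alongside mock-infected cells, with untreated infected and mock controls. MT-4 cells resuspended at 6 × 10^5 cells/mL. Absorbance read at 540 and 690 nm, median OD of three wells. EC50 is the 50% effective concentration.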

[2] = Antiviral activity against HIV2 ROD infected in human MT4 cells assessed as protection against virus-induced cytopathic effect after 5 days MTT assay; assay type: functional, cell-based, Human immunodeficiency virus type 2 (ISOLATE ROD); details: Human immunodeficiency virus 2, MT4, 120 h; summary of the method: as §1
[3] = Cytotoxicity against human MT4 cells assessed as decrease in cell viability after 5 days by MTT assay; assay type: toxicity, cell-based
Summary of the method: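 MT-4 cells in mock-infected wells of the anti-HIV MTT setup. Compounds in serial five-fold dilutions in triplicate, cells at 6 × 10^5 cells/mL. Absorbance at 540 and 690 nm, median OD of three wells. CC50 is the concentration that lowers OD540 of the mock-infected control by 50%.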

[4] = Selectivity index, ratio of CC50 for human MT4 cells to EC50 for HIV1 3B; assay type: toxicity, cell-based; details: read-out: Ratio CC50/EC50
Summary of the method: (§2)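 HIV-1 IIIB and HIV-2 ROD tested in MT-4 cells by MTT. Serial fivefold dilutions of compound added to triplicate mock- and virus-infected wells. MT-4 cells at 6 × 10^5 cells/mL. Absorbance read at 540/690 nm; median OD of three wells used. CC50 is the concentration reducing mock-infected OD540 by 50%. […]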

[5] = Selectivity index, ratio of CC50 for human MT4 cells to EC50 for HIV2 ROD; assay type: toxicity, cell-based; details: read-out: Ratio CC50/EC50; summary of the method: as §2
[6] = Cytotoxicity against human K562 cells assessed as decrease in cell proliferation after 72 hrs by XTT assay; details: K562, 72 h

For `CCOC(=O)c1ccc(NC(=O)CSc2nnc(COc3cc(C)ccc3C(C)C)n2Cc2ccccc2)cc1`, the EC50 [1] was greater than 19.8 µg/mL, the EC50 [2] was greater than 19.8 µg/mL and the CC50 at 120 h [3] was 19.8 µg/mL (≈ 35.5 µM). The selectivity ratio [4] was less than 1 and the selectivity ratio [5] was less than 1.
`NS(=O)(=O)c1ccc(NC(=O)CSc2nnc(COc3ccc4ccccc4c3)n2Cc2ccccc2)cc1` gave an EC50 [1] greater than 94.4 µg/mL, an EC50 [2] greater than 94.4 µg/mL and a CC50 at 120 h [3] of 94.5 µg/mL (≈ 169 µM). The selectivity ratio [4] was less than 1 and the selectivity ratio [5] was less than 1.
`CC(=O)Nc1ccc(OCc2n[nH]c(=S)n2Cc2ccccc2)cc1` gave an EC50 [1] greater than 79 µg/mL, an EC50 [2] greater than 79 µg/mL and a CC50 at 120 h [3] of 79 µg/mL (≈ 223 µM). It also gave a selectivity ratio [4] of less than 1 and a selectivity ratio [5] of less than 1.
Molecule `Cc1ccnc2c1NC(=O)c1cccnc1N2C1CC1` [NEVIRAPINE] has an EC50 [2] greater than 4 µg/mL, a CC50 at 120 h [3] greater than 4 µg/mL and a selectivity ratio [4] greater than 80. It also gave a selectivity ratio [5] of less than 1.
In the case of `Cc1ccc(C(C)C)c(OCc2nnc(SCC(=O)Nc3ccc([N+](=O)[O-])cc3)n2Cc2ccccc2)c1`, the EC50 [1] is reported as greater than 11.2 µg/mL, the EC50 [2] is reported as greater than 11.2 µg/mL and the CC50 at 120 h [3] is reported as 11.2 µg/mL (≈ 21 µM). For the same molecule, the selectivity ratio [4] was less than 1 and the selectivity ratio [5] was less than 1.
In the case of `CCOC(=O)c1ccc(NC(=O)CSc2nnc(COc3ccc4ccccc4c3)n2Cc2ccccc2)cc1`, the EC50 [1] is reported as greater than 90.7 µg/mL, the EC50 [2] is reported as greater than 90.7 µg/mL and the CC50 at 120 h [3] is reported as no less than 90.7 µg/mL. The selectivity ratio [4] was no more than 1 and the selectivity ratio [5] was no more than 1.
For `Cc1ccc(C(C)C)c(OCc2n[nH]c(=S)n2Cc2ccccc2)c1`, the EC50 [1] was greater than 13.1 µg/mL, the EC50 [2] was greater than 13.1 µg/mL and the CC50 at 120 h [3] was 13.1 µg/mL (≈ 37 µM). It also gave a selectivity ratio [4] of less than 1 and a selectivity ratio [5] of less than 1.
Molecule `CCOC(=O)c1ccc(NC(=O)CSc2nnc(COc3ccc(NC(C)=O)cc3)n2Cc2ccccc2)cc1` has an EC50 [1] greater than 91.1 µg/mL, an EC50 [2] greater than 91.1 µg/mL and a CC50 at 120 h [3] of 91.1 µg/mL (≈ 163 µM). For the same molecule, the selectivity ratio [4] was less than 1 and the selectivity ratio [5] was less than 1.
Work on `Cc1cn([C@H]2C[C@H](N=[N+]=[N-])[C@@H](CO)O2)c(=O)[nH]c1=O` [ZIDOVUDINE] yielded an EC50 [1] of 0.0022 µg/mL (≈ 0.00823 µM), an EC50 [2] of 0.00094 µg/mL (≈ 0.00352 µM) and a CC50 at 120 h [3] greater than 25 µg/mL. For the same molecule, the selectivity ratio [4] was greater than 11600 and the selectivity ratio [5] was greater than 26700.
`O=c1[nH]cnc2c1ncn2[C@H]1CC[C@@H](CO)O1` [DIDANOSINE] gave an EC50 [1] of 2.09 µg/mL (≈ 8.85 µM), an EC50 [2] of 3.78 µg/mL (≈ 16 µM) and a CC50 at 120 h [3] greater than 50 µg/mL. For the same molecule, the selectivity ratio [4] was greater than 24 and the selectivity ratio [5] was greater than 13.
Molecule `CC(=O)Nc1ccc(OCc2nnc(SCC(=O)Nc3ccc(Cl)cc3)n2Cc2ccccc2)cc1` has an EC50 [1] greater than 14 µg/mL, an EC50 [2] greater than 14 µg/mL and a CC50 at 120 h [3] of 14 µg/mL (≈ 26.8 µM). For the same molecule, the selectivity ratio [4] was less than 1 and the selectivity ratio [5] was less than 1.
`Cc1ccc(C(C)C)c(OCC(=O)NNC(=S)NCc2ccccc2)c1` showed an EC50 [1] greater than 12.6 µg/mL, an EC50 [2] greater than 12.6 µg/mL and a CC50 at 120 h [3] of 12.6 µg/mL (≈ 34 µM). The selectivity ratio [4] was less than 1 and the selectivity ratio [5] was less than 1.
`CC(=O)Nc1ccc(OCc2nnc(SCC(=O)Nc3ccc([N+](=O)[O-])cc3)n2Cc2ccccc2)cc1` showed an EC50 [1] greater than 105 µg/mL, an EC50 [2] greater than 105 µg/mL and a CC50 at 120 h [3] of 105 µg/mL (≈ 197 µM). For the same molecule, the selectivity ratio [4] was less than 1 and the selectivity ratio [5] was less than 1.
For `O=C(CSc1nnc(COc2ccc3ccccc3c2)n1Cc1ccccc1)Nc1ccc(Br)cc1`, the EC50 [1] was greater than 58 µg/mL, the EC50 [2] was greater than 58 µg/mL and the CC50 at 120 h [3] was 58 µg/mL (≈ 104 µM). It also gave a selectivity ratio [4] of less than 1 and a selectivity ratio [5] of less than 1.
`Cc1ccc(NC(=O)c2ccc(CN3CCN(C)CC3)cc2)cc1Nc1nccc(-c2cccnc2)n1` [IMATINIB] showed an IC50 [6] of 310 nM.
With `O=C(COc1ccc2ccccc2c1)NNC(=S)NCc1ccccc1` the EC50 [1] was greater than 61.4 µg/mL, the EC50 [2] was greater than 61.4 µg/mL and the CC50 at 120 h [3] was no less than 61.4 µg/mL. The selectivity ratio [4] was no more than 1 and the selectivity ratio [5] was no more than 1.
In the case of `Nc1ccn([C@H]2CC[C@@H](CO)O2)c(=O)n1` [ZALCITABINE], the EC50 [2] is reported as 0.19 µg/mL (≈ 0.9 µM), the CC50 at 120 h [3] is reported as greater than 20 µg/mL and the selectivity ratio [4] is reported as greater than 127. The selectivity ratio [5] was greater than 108.
`O=C(CSc1nnc(COc2ccc3ccccc3c2)n1Cc1ccccc1)Nc1ccc([N+](=O)[O-])cc1` showed an EC50 [1] greater than 116 µg/mL, an EC50 [2] greater than 116 µg/mL and a CC50 at 120 h [3] of no less than 116 µg/mL. The selectivity ratio [4] was no more than 1 and the selectivity ratio [5] was no more than 1.
Molecule `CC(=O)Nc1ccc(OCc2nnc(SCC(=O)Nc3ccc(S(N)(=O)=O)cc3)n2Cc2ccccc2)cc1` has an EC50 [1] greater than 125 µg/mL, an EC50 [2] greater than 125 µg/mL and a CC50 at 120 h [3] greater than 125 µg/mL. For the same molecule, the selectivity ratio [4] was 1 and the selectivity ratio [5] was 1.
With `Cc1ccc(C(C)C)c(OCc2nnc(SCC(=O)Nc3ccc(Br)cc3)n2Cc2ccccc2)c1` the EC50 [1] was greater than 66.7 µg/mL, the EC50 [2] was greater than 66.7 µg/mL and the CC50 at 120 h [3] was 66.7 µg/mL (≈ 118 µM). The selectivity ratio [4] was less than 1 and the selectivity ratio [5] was less than 1.
For `CC(=O)Nc1ccc(OCC(=O)NNC(=S)NCc2ccccc2)cc1`, the EC50 [1] was greater than 83.5 µg/mL, the EC50 [2] was greater than 83.5 µg/mL and the CC50 at 120 h [3] was 83.5 µg/mL (≈ 224 µM). It also gave a selectivity ratio [4] of less than 1 and a selectivity ratio [5] of less than 1.
With `S=c1[nH]nc(COc2ccc3ccccc3c2)n1Cc1ccccc1` the EC50 [1] was greater than 85.8 µg/mL, the EC50 [2] was greater than 85.8 µg/mL and the CC50 at 120 h [3] was no less than 85.8 µg/mL. For the same molecule, the selectivity ratio [4] was no more than 1 and the selectivity ratio [5] was no more than 1.
`O=C(CSc1nnc(COc2ccc3ccccc3c2)n1Cc1ccccc1)Nc1ccc(Cl)cc1` showed an EC50 [1] greater than 4.93 µg/mL, an EC50 [2] greater than 4.93 µg/mL and a CC50 at 120 h [3] of no less than 4.93 µg/mL. For the same molecule, the selectivity ratio [4] was no more than 1 and the selectivity ratio [5] was no more than 1.
